# What was measured:
# Jurkat = assay: Inhibitory concentration against Jurkat cells; assay type: functional, cell-based; conditions: Homo sapiens
# Outline: (§1)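 HL60 (2.5 × 10⁴/well) or Jurkat (1 × 10⁵/well) in RPMI-1640 with 10% FBS and 1% L-glutamine, 5% CO2, 37 °C. Exposed to 10⁻¹⁰–10⁻⁴ M for 72 h, final DMSO below 0.5% v/v. [3H]-thymidine (0.5 μCi) added for the final 24 h. Incorporation counted by β-scintillation.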
# CCRF-CEM [1] = assay: Concentration of the drug required to achieve 50% cytotoxicity against leukemia CCRF-CEM cell line; assay type: cell-based; conditions: human
# CCRF-CEM [2] = assay: Concentration of the drug required to achieve 50% cytotoxicity against leukemia HL-60(TB) cell line; assay type: cell-based; conditions: human
# CCRF-CEM [3] = assay: Concentration required to achieve total growth inhibition against leukemia CCRF-CEM cell line; assay type: functional; conditions: Homo sapiens
# COLO 205 [4] = assay: inhibition against colon COLO 205 cancer cell line; assay type: functional; conditions: Homo sapiens
# CCRF-CEM [5] = assay: inhibition against leukemia CCRF-CEM cell line; assay type: functional; conditions: Homo sapiens
# COLO 205 [6] = assay: Concentration of the drug required to achieve 50% cytotoxicity against colon COLO 205 cancer cell line; assay type: cell-based; conditions: human
# COLO 205 [7] = assay: Concentration required to achieve total growth inhibition against colon COLO 205 cancer cell line; assay type: functional; conditions: Homo sapiens
# HCT-15 [8] = assay: Concentration required to achieve total growth inhibition against colon HCT-15 cancer cell line; assay type: functional; conditions: Homo sapiens
# HCT-15 [9] = assay: Concentration of the drug required to achieve 50% cytotoxicity against colon HCT-15 cancer cell line; assay type: cell-based; conditions: human
# HCT-116 [10] = assay: Concentration required to achieve total growth inhibition against colon HCT116 cancer cell line; assay type: functional; conditions: Homo sapiens
# HCT-15 [11] = assay: inhibition against colon HCT-15 cancer cell line; assay type: functional; conditions: Homo sapiens
# HL-60 [12] = assay: inhibition against leukemia HL-60(TB) cell line; assay type: functional; conditions: Homo sapiens
# HL-60 [13] = assay: Concentration required to achieve total growth inhibition against leukemia HL-60(TB) cell line; assay type: functional; conditions: Homo sapiens
# HCT-116 [14] = assay: Concentration of the drug required to achieve 50% cytotoxicity against colon HCT116 cancer cell line; assay type: cell-based; conditions: human
# HCC 2998 [15] = assay: Concentration required to achieve total growth inhibition against colon HCC2998 cancer cell line; assay type: functional; conditions: Homo sapiens
# HCT-116 [16] = assay: inhibition against colon HCT116 cancer cell line; assay type: functional; conditions: Homo sapiens
# HCC 2998 [17] = assay: inhibition against colon HCC2998 cancer cell line; assay type: functional; conditions: Homo sapiens
# HCC 2998 [18] = assay: Concentration of the drug required to achieve 50% cytotoxicity against colon HCC2998 cancer cell line; assay type: cell-based; conditions: human
# HT-29 [19] = assay: Concentration of the drug required to achieve 50% cytotoxicity against colon HT-29 cancer cell line; assay type: cell-based; conditions: human
# HT-29 [20] = assay: inhibition against colon HT-29 cancer cell line; assay type: functional; conditions: Homo sapiens
# HT-29 [21] = assay: Concentration required to achieve total growth inhibition against colon HT-29 cancer cell line; assay type: functional; conditions: Homo sapiens
# KM12 [22] = assay: Concentration required to achieve total growth inhibition against colon KM12 cancer cell line; assay type: functional; conditions: Homo sapiens
# K562 [23] = assay: Concentration required to achieve total growth inhibition against leukemia K-562 cell line; assay type: functional; conditions: Homo sapiens
# KM12 [24] = assay: inhibition against colon KM12 cancer cell line; assay type: functional; conditions: Homo sapiens
# KM12 [25] = assay: Concentration of the drug required to achieve 50% cytotoxicity against colon KM12 cancer cell line; assay type: cell-based; conditions: human
# MOLT-4 [26] = assay: inhibition against leukemia MOLT-4 cell line; assay type: functional; conditions: Homo sapiens
# LOX IMVI [27] = assay: inhibition against melanoma LOX IMVI cell line; assay type: functional; conditions: Homo sapiens
# LOX IMVI [28] = assay: Concentration of the drug required to achieve 50% cytotoxicity against melanoma LOX IMVI cell line; assay type: cell-based; conditions: human
# LOX IMVI [29] = assay: Concentration required to achieve total growth inhibition against melanoma LOX IMVI cell line; assay type: functional; conditions: Homo sapiens
# MCF7 [30] = assay: Concentration required to achieve total growth inhibition against breast MCF-7 cancer cell line; assay type: functional; conditions: Homo sapiens
# MCF7 [31] = assay: Concentration of the drug required to achieve 50% cytotoxicity against breast MCF-7 cancer cell line; assay type: cell-based; conditions: human
# Malme-3M [32] = assay: inhibition against melanoma MALME-3M cell line; assay type: functional; conditions: Homo sapiens
# Malme-3M [33] = assay: Concentration of the drug required to achieve 50% cytotoxicity against melanoma MALME-3M cell line; assay type: cell-based; conditions: human
# MOLT-4 [34] = assay: Concentration required to achieve total growth inhibition against leukemia MOLT-4 cell line; assay type: functional; conditions: Homo sapiens
# Malme-3M [35] = assay: Concentration required to achieve total growth inhibition against melanoma MALME-3M cell line; assay type: functional; conditions: Homo sapiens
# MOLT-4 [36] = assay: Concentration of the drug required to achieve 50% cytotoxicity against leukemia MOLT-4 cell line; assay type: cell-based; conditions: human
# NCI/ADR-RES [37] = assay: inhibition against breast NCI/ ADR-RES cancer cell line; assay type: functional; conditions: Homo sapiens
# NCI/ADR-RES [38] = assay: Concentration of the drug required to achieve 50% cytotoxicity against breast NCI/ ADR-RES cancer cell line; assay type: cell-based; conditions: human
# NCI/ADR-RES [39] = assay: Concentration required to achieve total growth inhibition against breast NCI/ ADR-RES cancer cell line; assay type: functional; conditions: Homo sapiens
# PC-3 [40] = assay: Concentration of the drug required to achieve 50% cytotoxicity against prostate PC-3 cell line; assay type: cell-based; conditions: human
# PC-3 [41] = assay: inhibition against prostate PC-3 cell line; assay type: functional; conditions: Homo sapiens
# Plasmodium falciparum = assay: In vitro antimalarial activity against Plasmodium falciparum HB3 by [3H]hypoxanthine uptake; assay type: functional, organism-based
# PC-3 [42] = assay: Concentration required to achieve total growth inhibition against prostate PC-3 cell line; assay type: functional; conditions: Homo sapiens
# RPMI-8226 [43] = assay: Concentration of the drug required to achieve 50% cytotoxicity against leukemia RPMI-8226 cell line; assay type: cell-based; conditions: human
# RPMI-8226 [44] = assay: Concentration required to achieve total growth inhibition against leukemia RPMI-8226 cell line; assay type: functional; conditions: Homo sapiens
# SW-620 [45] = assay: inhibition against colon SW-620 cancer cell line; assay type: functional; conditions: Homo sapiens
# SW-620 [46] = assay: Concentration of the drug required to achieve 50% cytotoxicity against colon SW-620 cancer cell line; assay type: cell-based; conditions: human
# SR [47] = assay: inhibition against leukemia SR cell line; assay type: functional; conditions: Homo sapiens
# SR [48] = assay: Concentration of the drug required to achieve 50% cytotoxicity against leukemia SR cell line; assay type: cell-based; conditions: human
# SR [49] = assay: Concentration required to achieve total growth inhibition against leukemia SR cell line; assay type: functional; conditions: Homo sapiens
# SW-620 [50] = assay: Concentration required to achieve total growth inhibition against colon SW-620 cancer cell line; assay type: functional; conditions: Homo sapiens
# SK-MEL-5 [51] = assay: inhibition against melanoma SK-MEL-5 cell line; assay type: functional; conditions: Homo sapiens
# SK-MEL-5 [52] = assay: Concentration required to achieve total growth inhibition against melanoma SK-MEL-5 cell line; assay type: functional; conditions: Homo sapiens
# T47D [53] = assay: inhibition against breast T-47D cancer cell line; assay type: functional; conditions: Homo sapiens
# T47D [54] = assay: Concentration of the drug required to achieve 50% cytotoxicity against breast T-47D cancer cell line; assay type: cell-based; conditions: human
# T47D [55] = assay: Concentration required to achieve total growth inhibition against breast T-47D cancer cell line; assay type: functional; conditions: Homo sapiens
# UACC-62 [56] = assay: inhibition against melanoma UACC-62 cell line; assay type: functional; conditions: Homo sapiens
# UACC-62 [57] = assay: Concentration of the drug required to achieve 50% cytotoxicity against melanoma UACC-62 cell line; assay type: cell-based; conditions: human
# UACC-62 [58] = assay: Concentration required to achieve total growth inhibition against melanoma UACC-62 cell line; assay type: functional; conditions: Homo sapiens
# HL-60 [59] = assay: Inhibitory concentration against HL60 cells; assay type: functional, cell-based; conditions: Homo sapiens; outline: as §1
# SK-MEL-5 [60] = assay: Concentration of the drug required to achieve 50% cytotoxicity against melanoma SK-MEL-5 cell line; assay type: cell-based; conditions: human
# RPMI-8226 [61] = assay: inhibition against leukemia RPMI-8226 cell line; assay type: functional; conditions: Homo sapiens
# K562 [62] = assay: inhibition against leukemia K-562 cell line; assay type: functional; conditions: Homo sapiens
# MCF7 [63] = assay: inhibition against breast MCF-7 cancer cell line; assay type: functional; conditions: Homo sapiens
compound,measurement,setting,value
"COP(=O)(OCC[C@H]1O[C@@H]2OC3(C)CC[C@H]4[C@H](C)CC[C@@H]([C@H]1C)[C@@]24OO3)OCC[C@H]1O[C@@H]2OC3(C)CC[C@H]4[C@H](C)CC[C@@H]([C@H]1C)[C@@]24OO3 (single isomer, unassigned)",IC50,Jurkat,7.7 µM
same,LC50,CCRF-CEM [1],100 µM
same,LC50,CCRF-CEM [2],20 µM
same,TGI,CCRF-CEM [3],30 µM
same,GI50,COLO 205 [4],< 10 nM
same,GI50,CCRF-CEM [5],769 nM
same,LC50,COLO 205 [6],2.59 µM
same,TGI,COLO 205 [7],210 nM
same,TGI,HCT-15 [8],14.4 µM
same,LC50,HCT-15 [9],38.7 µM
same,TGI,HCT-116 [10],32.6 µM
same,GI50,HCT-15 [11],< 10 nM
same,GI50,HL-60 [12],< 10 nM
same,TGI,HL-60 [13],1000 nM
same,LC50,HCT-116 [14],> 100 µM
same,TGI,HCC 2998 [15],16.4 µM
same,GI50,HCT-116 [16],1850 nM
same,GI50,HCC 2998 [17],1250 nM
same,LC50,HCC 2998 [18],52.9 µM
same,LC50,HT-29 [19],40 µM
same,GI50,HT-29 [20],< 10 nM
same,TGI,HT-29 [21],12.6 µM
same,TGI,KM12 [22],12.6 µM
same,TGI,K562 [23],1170 nM
same,GI50,KM12 [24],< 10 nM
same,LC50,KM12 [25],40 µM
same,GI50,MOLT-4 [26],< 10 nM
same,GI50,LOX IMVI [27],< 10 nM
same,LC50,LOX IMVI [28],52.9 µM
same,TGI,LOX IMVI [29],16.4 µM
same,TGI,MCF7 [30],18.3 µM
same,LC50,MCF7 [31],72.2 µM
same,GI50,Malme-3M [32],47.4 nM
same,LC50,Malme-3M [33],> 100 µM
same,TGI,MOLT-4 [34],9.8 µM
same,TGI,Malme-3M [35],32.6 µM
same,LC50,MOLT-4 [36],33.5 µM
same,GI50,NCI/ADR-RES [37],994 nM
same,LC50,NCI/ADR-RES [38],75.5 µM
same,TGI,NCI/ADR-RES [39],22.1 µM
same,LC50,PC-3 [40],70.3 µM
same,GI50,PC-3 [41],< 10 nM
same,IC50,Plasmodium falciparum,0.09 nM
same,TGI,PC-3 [42],18.8 µM
same,LC50,RPMI-8226 [43],> 100 µM
same,TGI,RPMI-8226 [44],13.7 µM
same,GI50,SW-620 [45],< 10 nM
same,LC50,SW-620 [46],40 µM
same,GI50,SR [47],< 10 nM
same,LC50,SR [48],> 100 µM
same,TGI,SR [49],2840 nM
same,TGI,SW-620 [50],12.6 µM
same,GI50,SK-MEL-5 [51],199 nM
same,TGI,SK-MEL-5 [52],15.2 µM
same,GI50,T47D [53],< 10 nM
same,LC50,T47D [54],25.6 µM
same,TGI,T47D [55],< 10 µM
same,GI50,UACC-62 [56],486 nM
same,LC50,UACC-62 [57],42.9 µM
same,TGI,UACC-62 [58],18.4 µM
same,IC50,HL-60 [59],143 nM
same,LC50,SK-MEL-5 [60],38.9 µM
same,GI50,RPMI-8226 [61],< 10 nM
same,GI50,K562 [62],< 10 nM
same,GI50,MCF7 [63],50.3 nM
